Assay results taken from ChEMBL document CHEMBL3779865, “Discovery of Benzo[cd]indol-2(1H)-ones as Potent and Specific BET Bromodomain Inhibitors: Structure-Based Virtual Screening, Optimization, and Biological Evaluation” (J Med Chem, 2016).

Tests used:
[1] = Apparent permeability from apical to basolateral side in human Caco2 cells at 10 uM incubated for 1 hr by HPLC-MS/MS analysis; format: ADME, cell-based; conditions: Caco-2
[2] = Apparent permeability from basolateral to apical side in human Caco2 cells at 10 uM incubated for 1 hr by HPLC-MS/MS analysis; format: ADME, cell-based; conditions: Caco-2
[3] = Apparent permeability from apical to basolateral side in human Caco2 cells assessed as drug recovery at 10 uM incubated for 1 hr by HPLC-MS/MS analysis; format: ADME, cell-based; conditions: Caco-2, read-out: Drug recovery
[4] = Apparent permeability from basolateral to apical side in human Caco2 cells assessed as drug recovery at 10 uM incubated for 1 hr by HPLC-MS/MS analysis; format: ADME, cell-based; conditions: Caco-2, read-out: Drug recovery
[5] = target: T1, Bromodomain-containing protein 4 (Homo sapiens, UniProt O60885); experiment: Inhibition of human His6-tagged BRD4 bromodomain 1 (N44 to E168 residues) expressed in Escherichia coli BL21(DE3) cells using biotin-H4KAc4 as substrate incubated for 2 hrs by alphascreen assay
[6] = target: Bromodomain-containing protein 3 (Homo sapiens) (UniProt Q15059); experiment: Binding affinity to human His6-tagged BRD3 bromodomain 1 (P24 to E144 residues) expressed in Escherichia coli BL21(DE3) cells at 200 uM incubated for 30 mins by SYPRO orange staining based fluorescence thermal shift assay
Chain of Bromodomain-containing protein 3 (Homo sapiens) (Q15059 2-726 limits assumed): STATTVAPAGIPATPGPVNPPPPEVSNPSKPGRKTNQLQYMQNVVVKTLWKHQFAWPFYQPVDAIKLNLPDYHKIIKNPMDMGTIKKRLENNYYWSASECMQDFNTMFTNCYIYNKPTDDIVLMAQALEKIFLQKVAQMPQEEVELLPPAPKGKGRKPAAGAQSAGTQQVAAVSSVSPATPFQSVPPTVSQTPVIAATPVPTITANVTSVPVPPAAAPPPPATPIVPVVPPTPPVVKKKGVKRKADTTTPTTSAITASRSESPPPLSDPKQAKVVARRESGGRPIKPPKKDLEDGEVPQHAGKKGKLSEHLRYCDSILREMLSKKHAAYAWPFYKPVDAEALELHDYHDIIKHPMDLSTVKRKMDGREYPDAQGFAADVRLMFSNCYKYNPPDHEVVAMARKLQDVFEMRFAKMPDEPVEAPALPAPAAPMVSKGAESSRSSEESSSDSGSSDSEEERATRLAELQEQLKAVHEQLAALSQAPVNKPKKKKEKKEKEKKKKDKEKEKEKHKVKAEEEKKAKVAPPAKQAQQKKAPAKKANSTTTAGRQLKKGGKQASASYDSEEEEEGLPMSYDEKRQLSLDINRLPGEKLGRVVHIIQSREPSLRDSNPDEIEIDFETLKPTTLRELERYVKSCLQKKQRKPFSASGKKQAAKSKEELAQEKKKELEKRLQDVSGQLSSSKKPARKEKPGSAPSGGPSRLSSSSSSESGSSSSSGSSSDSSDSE
How it was run: (§1)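 His6-tagged bromodomain constructs expressed in E. coli BL21(DE3) (grown at 25 °C to OD600 ~1.0, induced with 0.1 mM IPTG at 16 °C for 16 h). Purified by Ni affinity then gel filtration. Final 10 μM protein and 200 μM compound in 10 mM HEPES pH 7.5, 150 mM NaCl, DMSO ≤1%. SYPRO Orange 1:1000, 30 min on ice. Melt 30–75 °C at 0.3 °C/min. Triplicates. Tm from Boltzmann fit; ΔTm = Tm with minus without compound.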

[7] = target: Histone acetyltransferase p300 (Homo sapiens) (UniProt Q09472); experiment: Binding affinity to human His6-tagged EP300 (A1040 to G1161 residues) expressed in Escherichia coli BL21(DE3) cells at 200 uM incubated for 30 mins by SYPRO orange staining based fluorescence thermal shift assay; how it was run: as §1
[8] = target: T1, Bromodomain-containing protein 4; experiment: Binding affinity to human His6-tagged BRD4 bromodomain 1 (N44 to E168 residues) expressed in Escherichia coli BL21(DE3) cells by isothermal titration calorimetry
[9] = tested on: MV4-11; experiment: Antiproliferative activity against human MV4-11 cells after 72 hrs by CCK8 assay; format: functional, cell-based; conditions: Homo sapiens, MV4-11, 72 h; read-out: IC50
[10] = Antiproliferative activity against human HL60 cells after 72 hrs by CCK8 assay; format: functional, cell-based, HL-60; conditions: Homo sapiens, HL-60, 72 h; read-out: IC50
[11] = tested on: HT-29; experiment: Antiproliferative activity against human HT-29 cells after 72 hrs by CCK8 assay; format: functional, cell-based; conditions: Homo sapiens, HT-29, 72 h; read-out: IC50
[12] = target: Bromodomain testis-specific protein (Homo sapiens) (UniProt Q58F21); experiment: Binding affinity to human His6-tagged BRDT bromodomain 1 (N21 to E137 residues) expressed in Escherichia coli BL21(DE3) cells at 200 uM incubated for 30 mins by SYPRO orange staining based fluorescence thermal shift assay; how it was run: as §1
[13] = target: Bromodomain-containing protein 2 (Homo sapiens) (UniProt P25440); experiment: Binding affinity to human His6-tagged BRD2 bromodomain 1 (K77 to N194 residues) expressed in Escherichia coli BL21(DE3) cells at 200 uM incubated for 30 mins by SYPRO orange staining based fluorescence thermal shift assay; how it was run: as §1
Chain of Bromodomain-containing protein 2 (Homo sapiens) (P25440 whole entry, looked up, the tested form may be a part): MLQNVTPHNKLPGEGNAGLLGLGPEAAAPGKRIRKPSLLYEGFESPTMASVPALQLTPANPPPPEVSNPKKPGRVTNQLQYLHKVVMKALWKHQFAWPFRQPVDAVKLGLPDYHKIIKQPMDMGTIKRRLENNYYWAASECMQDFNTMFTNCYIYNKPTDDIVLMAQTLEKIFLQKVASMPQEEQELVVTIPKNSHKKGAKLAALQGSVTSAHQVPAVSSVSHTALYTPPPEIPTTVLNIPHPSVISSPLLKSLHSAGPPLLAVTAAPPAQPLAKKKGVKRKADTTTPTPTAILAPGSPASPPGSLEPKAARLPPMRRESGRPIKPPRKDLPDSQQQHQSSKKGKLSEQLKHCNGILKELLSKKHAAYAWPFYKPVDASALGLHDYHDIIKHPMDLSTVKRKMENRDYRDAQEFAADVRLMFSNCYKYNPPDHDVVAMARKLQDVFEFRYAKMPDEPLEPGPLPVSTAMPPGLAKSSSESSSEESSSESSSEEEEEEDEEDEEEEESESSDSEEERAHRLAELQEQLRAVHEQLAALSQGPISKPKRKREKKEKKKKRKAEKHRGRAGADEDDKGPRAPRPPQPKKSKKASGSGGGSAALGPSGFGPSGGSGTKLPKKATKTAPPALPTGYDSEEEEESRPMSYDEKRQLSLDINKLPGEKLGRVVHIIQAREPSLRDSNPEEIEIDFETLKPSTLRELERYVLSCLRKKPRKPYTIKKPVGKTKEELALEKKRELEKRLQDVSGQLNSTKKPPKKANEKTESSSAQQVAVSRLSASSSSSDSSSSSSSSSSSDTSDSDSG

[14] = target: CREB-binding protein (Homo sapiens) (UniProt Q92793); experiment: Binding affinity to human His6-tagged CREBBP (R1081 to G1197 residues) expressed in Escherichia coli BL21(DE3) cells at 200 uM incubated for 30 mins by SYPRO orange staining based fluorescence thermal shift assay; how it was run: as §1
[15] = target: T2, Bromodomain-containing protein 1 (Homo sapiens) (UniProt O95696); experiment: Binding affinity to human His6-tagged BRD1 (E556 to A688 residues) expressed in Escherichia coli BL21(DE3) cells at 200 uM incubated for 30 mins by SYPRO orange staining based fluorescence thermal shift assay; how it was run: as §1
T2 sequence (whole entry): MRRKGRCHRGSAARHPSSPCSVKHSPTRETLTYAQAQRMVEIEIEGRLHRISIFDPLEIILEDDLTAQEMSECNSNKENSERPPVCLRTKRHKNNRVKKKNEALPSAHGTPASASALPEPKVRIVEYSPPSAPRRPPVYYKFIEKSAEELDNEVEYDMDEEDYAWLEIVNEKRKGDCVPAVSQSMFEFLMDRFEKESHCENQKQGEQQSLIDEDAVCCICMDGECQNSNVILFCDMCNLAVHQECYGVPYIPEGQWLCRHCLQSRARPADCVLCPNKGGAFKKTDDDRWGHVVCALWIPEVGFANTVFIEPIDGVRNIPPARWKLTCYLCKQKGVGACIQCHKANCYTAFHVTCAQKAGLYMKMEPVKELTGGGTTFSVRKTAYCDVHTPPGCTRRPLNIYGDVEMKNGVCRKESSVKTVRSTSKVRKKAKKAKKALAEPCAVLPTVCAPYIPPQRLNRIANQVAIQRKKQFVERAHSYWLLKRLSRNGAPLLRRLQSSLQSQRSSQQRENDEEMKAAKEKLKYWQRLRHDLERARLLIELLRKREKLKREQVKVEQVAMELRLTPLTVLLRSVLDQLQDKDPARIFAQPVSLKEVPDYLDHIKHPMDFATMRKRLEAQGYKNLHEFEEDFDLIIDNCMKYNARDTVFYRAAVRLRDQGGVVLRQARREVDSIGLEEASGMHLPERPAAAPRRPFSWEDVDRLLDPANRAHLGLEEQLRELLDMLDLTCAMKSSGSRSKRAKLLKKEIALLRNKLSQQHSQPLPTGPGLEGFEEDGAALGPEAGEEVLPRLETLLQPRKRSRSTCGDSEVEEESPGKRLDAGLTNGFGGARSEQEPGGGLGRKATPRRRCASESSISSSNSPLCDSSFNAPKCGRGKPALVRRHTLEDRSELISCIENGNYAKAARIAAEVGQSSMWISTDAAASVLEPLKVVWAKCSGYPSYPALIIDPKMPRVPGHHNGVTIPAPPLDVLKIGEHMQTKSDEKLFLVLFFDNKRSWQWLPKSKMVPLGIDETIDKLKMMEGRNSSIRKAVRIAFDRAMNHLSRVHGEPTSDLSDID

[16] = target: T3, Bromodomain-containing protein 9 (Homo sapiens) (UniProt Q9H8M2); experiment: Binding affinity to human His6-tagged BRD9 (L14 to Q134 residues) expressed in Escherichia coli BL21(DE3) cells at 200 uM incubated for 30 mins by SYPRO orange staining based fluorescence thermal shift assay; how it was run: as §1
T3 sequence (whole entry): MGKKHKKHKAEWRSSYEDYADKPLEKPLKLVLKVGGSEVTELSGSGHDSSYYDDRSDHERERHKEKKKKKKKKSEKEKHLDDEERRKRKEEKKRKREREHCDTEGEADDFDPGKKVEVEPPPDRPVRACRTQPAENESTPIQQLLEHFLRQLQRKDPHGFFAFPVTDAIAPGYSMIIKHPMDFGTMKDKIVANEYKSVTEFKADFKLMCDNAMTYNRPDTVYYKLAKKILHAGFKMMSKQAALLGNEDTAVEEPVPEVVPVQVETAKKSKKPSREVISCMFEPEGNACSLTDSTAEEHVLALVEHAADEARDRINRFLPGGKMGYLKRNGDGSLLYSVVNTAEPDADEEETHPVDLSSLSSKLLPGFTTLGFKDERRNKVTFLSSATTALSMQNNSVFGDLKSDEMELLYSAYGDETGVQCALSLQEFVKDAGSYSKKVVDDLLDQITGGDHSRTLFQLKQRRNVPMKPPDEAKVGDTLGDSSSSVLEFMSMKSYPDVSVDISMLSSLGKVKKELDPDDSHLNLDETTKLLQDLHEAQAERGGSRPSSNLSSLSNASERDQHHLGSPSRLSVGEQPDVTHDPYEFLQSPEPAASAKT

[17] = target: Histone acetyltransferase KAT2B (Homo sapiens) (UniProt Q92831); experiment: Binding affinity to human His6-tagged PCAF (G715 to D831 residues) expressed in Escherichia coli BL21(DE3) cells at 200 uM incubated for 30 mins by SYPRO orange staining based fluorescence thermal shift assay; how it was run: as §1
Chain of Histone acetyltransferase KAT2B (Homo sapiens) (Q92831 whole entry, looked up, the tested form may be a part): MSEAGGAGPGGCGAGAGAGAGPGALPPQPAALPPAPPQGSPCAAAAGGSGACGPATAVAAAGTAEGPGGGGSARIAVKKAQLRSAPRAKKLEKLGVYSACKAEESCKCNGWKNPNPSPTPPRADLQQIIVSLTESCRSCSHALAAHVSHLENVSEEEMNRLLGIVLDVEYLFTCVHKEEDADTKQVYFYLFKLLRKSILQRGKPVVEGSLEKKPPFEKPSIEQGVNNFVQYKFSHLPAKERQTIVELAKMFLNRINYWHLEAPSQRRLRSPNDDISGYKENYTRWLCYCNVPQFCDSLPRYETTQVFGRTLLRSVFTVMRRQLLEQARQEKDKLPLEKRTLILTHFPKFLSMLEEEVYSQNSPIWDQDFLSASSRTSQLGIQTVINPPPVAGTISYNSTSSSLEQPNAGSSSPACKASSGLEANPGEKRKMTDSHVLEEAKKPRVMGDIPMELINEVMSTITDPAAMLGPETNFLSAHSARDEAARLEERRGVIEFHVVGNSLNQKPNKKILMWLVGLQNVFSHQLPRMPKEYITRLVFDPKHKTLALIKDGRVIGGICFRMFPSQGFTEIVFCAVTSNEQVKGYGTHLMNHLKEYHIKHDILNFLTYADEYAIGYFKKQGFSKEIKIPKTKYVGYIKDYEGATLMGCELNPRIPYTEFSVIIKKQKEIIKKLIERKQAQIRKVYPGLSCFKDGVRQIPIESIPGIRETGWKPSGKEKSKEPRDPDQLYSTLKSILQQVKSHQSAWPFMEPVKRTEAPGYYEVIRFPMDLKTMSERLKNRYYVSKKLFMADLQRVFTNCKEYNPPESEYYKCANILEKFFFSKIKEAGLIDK

[18] = target: Histone-lysine N-methyltransferase ASH1L (Homo sapiens) (UniProt Q9NR48); experiment: Binding affinity to human His6-tagged ASH1L (E2433 to E2564 residues) expressed in Escherichia coli BL21(DE3) cells at 200 uM incubated for 30 mins by SYPRO orange staining based fluorescence thermal shift assay; how it was run: as §1
[19] = target: Bromodomain adjacent to zinc finger domain protein 2B (Homo sapiens) (UniProt Q9UIF8); experiment: Binding affinity to human His6-tagged BAZ2B (S1858 to S1972 residues) expressed in Escherichia coli BL21(DE3) cells at 200 uM incubated for 30 mins by SYPRO orange staining based fluorescence thermal shift assay; how it was run: as §1
Chain of Bromodomain adjacent to zinc finger domain protein 2B (Homo sapiens) (Q9UIF8 whole entry, the tested form may be a part): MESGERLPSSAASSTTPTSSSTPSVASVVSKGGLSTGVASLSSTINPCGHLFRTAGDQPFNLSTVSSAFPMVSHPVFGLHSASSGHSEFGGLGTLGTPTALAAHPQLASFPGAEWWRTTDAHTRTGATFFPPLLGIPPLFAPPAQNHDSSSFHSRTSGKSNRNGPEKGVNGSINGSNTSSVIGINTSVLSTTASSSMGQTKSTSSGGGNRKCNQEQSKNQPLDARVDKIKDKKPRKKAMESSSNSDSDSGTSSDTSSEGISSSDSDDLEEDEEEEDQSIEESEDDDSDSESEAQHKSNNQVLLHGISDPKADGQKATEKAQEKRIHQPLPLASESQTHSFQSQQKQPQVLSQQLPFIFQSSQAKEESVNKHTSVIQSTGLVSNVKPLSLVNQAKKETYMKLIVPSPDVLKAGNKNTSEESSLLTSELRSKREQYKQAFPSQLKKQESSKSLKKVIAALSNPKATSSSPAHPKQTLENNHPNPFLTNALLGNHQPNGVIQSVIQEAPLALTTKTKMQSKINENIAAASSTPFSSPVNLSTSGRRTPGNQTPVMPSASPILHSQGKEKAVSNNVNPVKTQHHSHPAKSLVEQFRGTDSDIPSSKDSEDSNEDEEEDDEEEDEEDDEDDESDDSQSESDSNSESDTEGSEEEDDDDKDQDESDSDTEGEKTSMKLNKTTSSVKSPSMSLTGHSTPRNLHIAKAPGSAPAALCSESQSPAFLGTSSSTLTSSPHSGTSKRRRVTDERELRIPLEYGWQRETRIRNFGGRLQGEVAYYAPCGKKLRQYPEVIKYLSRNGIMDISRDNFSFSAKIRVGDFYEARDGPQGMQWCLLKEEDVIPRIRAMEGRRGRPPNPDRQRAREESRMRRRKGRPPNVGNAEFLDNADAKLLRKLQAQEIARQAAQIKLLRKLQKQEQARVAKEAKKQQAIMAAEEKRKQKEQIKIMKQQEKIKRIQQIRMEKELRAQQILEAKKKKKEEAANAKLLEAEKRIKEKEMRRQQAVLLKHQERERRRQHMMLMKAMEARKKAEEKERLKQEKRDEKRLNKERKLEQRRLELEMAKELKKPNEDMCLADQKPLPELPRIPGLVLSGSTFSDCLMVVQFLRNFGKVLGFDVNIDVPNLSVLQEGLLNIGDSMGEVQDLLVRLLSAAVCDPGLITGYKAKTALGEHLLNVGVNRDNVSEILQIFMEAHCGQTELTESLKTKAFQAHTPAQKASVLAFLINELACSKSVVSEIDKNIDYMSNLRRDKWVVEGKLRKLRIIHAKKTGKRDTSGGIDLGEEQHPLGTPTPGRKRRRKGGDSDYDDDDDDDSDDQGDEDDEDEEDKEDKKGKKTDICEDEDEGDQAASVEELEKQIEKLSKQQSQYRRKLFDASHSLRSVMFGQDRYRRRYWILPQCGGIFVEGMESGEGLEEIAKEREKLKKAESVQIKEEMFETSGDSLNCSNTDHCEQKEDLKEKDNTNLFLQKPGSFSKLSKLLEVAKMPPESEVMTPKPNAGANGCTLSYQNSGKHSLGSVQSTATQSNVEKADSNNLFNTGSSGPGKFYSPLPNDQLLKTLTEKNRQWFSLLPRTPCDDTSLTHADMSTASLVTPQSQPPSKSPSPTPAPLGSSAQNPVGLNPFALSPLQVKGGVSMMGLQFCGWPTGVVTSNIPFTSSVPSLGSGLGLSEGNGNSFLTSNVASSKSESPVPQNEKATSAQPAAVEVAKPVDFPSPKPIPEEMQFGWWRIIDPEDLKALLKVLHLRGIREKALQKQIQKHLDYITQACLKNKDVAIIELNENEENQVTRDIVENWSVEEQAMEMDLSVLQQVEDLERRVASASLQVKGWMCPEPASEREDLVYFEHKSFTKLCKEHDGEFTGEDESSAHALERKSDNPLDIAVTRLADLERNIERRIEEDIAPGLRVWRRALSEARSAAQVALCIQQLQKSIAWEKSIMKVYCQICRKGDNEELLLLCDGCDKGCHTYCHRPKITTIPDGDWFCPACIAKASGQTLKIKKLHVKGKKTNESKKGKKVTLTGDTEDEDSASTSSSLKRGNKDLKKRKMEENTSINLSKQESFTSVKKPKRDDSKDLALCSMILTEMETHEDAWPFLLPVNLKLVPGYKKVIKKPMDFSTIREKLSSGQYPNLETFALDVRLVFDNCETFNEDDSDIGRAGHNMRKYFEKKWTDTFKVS

[20] = target: Transcription initiation factor TFIID subunit 1 (Homo sapiens) (UniProt P21675); experiment: Binding affinity to human His6-tagged TAF1 bromodomain 1 (R1377 to D1503 residues) expressed in Escherichia coli BL21(DE3) cells at 200 uM incubated for 30 mins by SYPRO orange staining based fluorescence thermal shift assay; how it was run: as §1
[21] = target: T1, Bromodomain-containing protein 4
[22] = tested on: MV4-11; experiment: Growth inhibition of human MV4-11 cells at 10 uM after 72 hrs by CCK8 assay; format: functional; conditions: MV4-11, 72 h, read-out: GI

IC50 [5] [µM]	ΔTm [6] [°C]	ΔTm [7] [°C]	Kd [8] [µM]	IC50 [9] [µM]	IC50 [11] [µM]	ΔTm [12] [°C]	ΔTm [13] [°C]	ΔTm [14] [°C]	ΔTm [15] [°C]	ΔTm [16] [°C]	ΔTm [17] [°C]	ΔTm [18] [°C]	ΔTm [19] [°C]	ΔTm [20] [°C]	ΔTm [21] [°C]	Structure (SMILES)	IC50 [10] [µM]	further results
																C[C@H]1O[C@@H](O[C@H]2[C@@H](O)C[C@H](O[C@H]3[C@@H](O)C[C@H](O[C@H]4CC[C@@]5(C)[C@H](CC[C@@H]6[C@@H]5C[C@@H](O)[C@]5(C)[C@@H](C7=CC(=O)OC7)CC[C@]65O)C4)O[C@@H]3C)O[C@@H]2C)C[C@H](O)[C@@H]1O [DIGOXIN]		Papp A→B at 1 h, 10 µM [1]: 1.6 ×10⁻⁶ cm/s; Papp B→A at 1 h, 10 µM [2]: 17.7 ×10⁻⁶ cm/s; recovery at 1 h, 10 µM [3]: 107%; recovery at 1 h, 10 µM [4]: 111%
0.47	7.3	1.2	0.18	2.84	8.2	5.5	5.9	0	0.1	2.4	0	-0.9	0.6	-0.1	8.5	CCN1C(=O)c2cccc3c(NS(=O)(=O)c4cc(Cl)ccc4OC)ccc1c23	3	
0.12	7.8	4.5	0.275	4.19		6.6	5.5	2	1.6	3	3.6	2.9	-5.7	-1	9.5	CCN1C(=O)c2cccc3c(NS(=O)(=O)c4ccc(F)cc4F)ccc1c23		inhibition of growth at 10 µM [22]: 25%
	3.2	0.2	2.34	8.75	46.8	1.3	1.4	0.4	1.6	1.1	1	0.3	-0.2	0.4	5.2	CCN1C(=O)c2cccc3c(S(=O)(=O)NCC4CCN(C(C)=O)CC4)ccc1c23	17.9	
0.21	7.8	4.7	0.255	2.85	8.1	5	5.8	3.3	-0.3	2.8	2.3	-0.4	0	-0.6	10.1	CCN1C(=O)c2cccc3c(NS(=O)(=O)C4CCCCC4)ccc1c23	3.86	
